Screening data as filed in PubChem.
SENP8 block-1: blocks the human protease SENP8; Q96LD8; purified SENP8, Z-RLRGG-aminoluciferin cleavage, luminescence; inhibition, % at 10 µM; actives 1.2% (n = 330,000); in the data active = inhibition above about 50%
Target sequence (Q96LD8 whole entry, looked up): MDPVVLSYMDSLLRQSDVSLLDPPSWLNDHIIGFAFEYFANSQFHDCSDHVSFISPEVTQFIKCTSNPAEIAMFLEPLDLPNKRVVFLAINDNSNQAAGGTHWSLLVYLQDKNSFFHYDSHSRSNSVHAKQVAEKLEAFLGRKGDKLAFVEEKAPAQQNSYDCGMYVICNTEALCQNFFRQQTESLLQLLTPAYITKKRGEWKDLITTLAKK
UBC13 polyUb: human UBC13 polyubiquitination inhibition; AID 485273; actives 0.47% (n = 330,000); inhibition, % at 20 µM; UBC13 polyubiquitin chain formation, TR-FRET; in the data active = inhibition above about 45%, passing the limit was not always enough
Target sequence (P61088 whole entry, looked up): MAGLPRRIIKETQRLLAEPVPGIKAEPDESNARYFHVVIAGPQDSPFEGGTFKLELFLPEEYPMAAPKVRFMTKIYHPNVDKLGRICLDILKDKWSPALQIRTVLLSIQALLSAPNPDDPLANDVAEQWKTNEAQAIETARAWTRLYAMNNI
SENP6 inh: SENP6 protease inhibition; Q9GZR1; Recombinant SENP6 catalytic domain, aminoluciferin luminescence; inhibition, % at 10 µM; actives 1.8% (n = 330,000); AID 2599;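 active = inhibition above about 50% at the single tested dose, limit read from the data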;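 also: plate controls were DMSO wells with enzyme for no effect and DMSO wells lacking enzyme for full effect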
Apaf-1 inh: human Apaf-1 inhibition. O14727. reconstituted apoptosome caspase-3 activity, DEVD-Rh110 fluorescence. inhibition, % at 20 µM. actives 0.71% (n = 330,000); active = inhibition of at least 40% at 20 µM;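 also: plate controls were DMSO wells for no effect and DEVD-CHO caspase inhibitor wells for full effect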
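System – cell-free apoptosome with Apaf-1, procaspase-3 and caspase-9 · Buffer or medium – pH 7.5 Hepes buffer with CHAPS, BSA, DTT · Also added – cytochrome c with DEVD-Rh110 · Times – 30 min compound preincubation, 50 min activation, room temperature · Technique – Rh110 fluorescence intensity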
SENP7 inh: SENP7 protease inhibition; AID 434973; Q9BQF6; actives 1.5% (n = 330,000); recombinant SENP7, Z-RLRGG-aminoluciferin luminescence, 40 min; inhibition, % at 5 µM;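 active = inhibition above about 50% at the single test dose, limit read from the data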;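 also: plate controls were DMSO with enzyme for no effect and no enzyme buffer wells for full effect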
SENP8 block-2: blocks human SENP8 cleavage of Nedd8 substrate. recombinant SENP8, Nedd8 substrate fluorescence. inhibition, % at 20 µM. Q96LD8. actives 0.64% (n = 360,000); in the data active = inhibition mostly above about 40%, no sharp cut-off; inactive = mostly below about 27%
Active calls of the source: *; i = inactive; . = not tested or not shown. Sampled rows, rich in hits. Any-hit rate of the full collection: about 3%.

SMILES | SENP8 block-1 | UBC13 polyUb | SENP6 inh | Apaf-1 inh | SENP7 inh | SENP8 block-2
Oc1ccccc1-c1nnco1 | . | . | . | . | . | -89
C#CCOCCOCCOCCNc1nc(N2CCN(C(=O)CCCCCCCCCCNC(=O)[C@H]([C@@H](C)CC)n3cc(CCCCN=C(N)N)nn3)CC2)nc(N2CCN(C(=O)CCCCCCCCCCNC(=O)[C@H](CO)n3cc(CCCCCN)nn3)CC2)n1 | -6 | 123* | -32 | 85* | 7 | 24
COc1cccc(NC(=O)c2cc3cccc(OC)c3o/c2=N\O)c1 | 8 | 0 | -20 | -3 | 82* | .
CCOP(=O)(OCC)C(NC(=O)/C=C/c1ccc(OC)cc1)c1ccccc1 (centres undefined) | -13 | -5 | -20 | 13 | -8 | 0
N#C[C@@H]1[C@@H]2C(=O)N(c3ccc4c(c3)OCCO4)C(=O)[C@@H]2C2c3ccccc3C=CN21 (some centres undefined) | 20 | -24 | 48 | 78* | 35 | .
O=C1NC(=S)S/C1=C\c1coc2ccccc2c1=O | -1 | -5 | -18 | 20 | 14 | -76
CS(=O)(=O)c1ccc(Nc2nc(C(N)CCc3ccccc3)cs2)cc1 (centres undefined) | . | . | . | . | . | -215
Cc1ccc(C(=O)NCC(=O)OCC(=O)N(CC(C)C)c2c(N)n(Cc3ccccc3)c(=O)[nH]c2=O)cc1C | -3 | -4 | -11 | 8 | 1 | 5
CC(OC(=O)c1ccc(-c2ccc(O)cc2)cc1)C(=O)NC1CCCCC1C (centres undefined) | -11 | 9 | -21 | 3 | 12 | i
COCCNC(=O)c1ccc(Cl)c(S(=O)(=O)Nc2cccc(C)c2C)c1 | -19 | -4 | -21 | 2 | -5 | 9
Cc1ccc(C(=O)COc2ccccc2N2C(=O)c3ccccc3C2=O)cc1 | -7 | 7 | 11 | 3 | 2 | 8
CC(/C=C/c1ccc(OCc2ccccc2)cc1)=N\O | 33 | -14 | 43 | 0 | 70* | 6
Oc1ccc(N=Nc2cccc(Cl)c2)cc1C=Nc1ccc(N2CCOCC2)cc1 | . | . | . | . | . | 53*
CCC(C(=O)N/N=C/c1cccnc1)c1ccccc1 (centres undefined) | 2 | 0 | 8 | 0 | 0 | -2
O=C1/C(=C\c2ccc(-c3ccccc3Cl)o2)SC(=S)N1CC1CCCO1 (centres undefined) | -18 | -99 | 9 | 5 | 5 | 44*
Nc1nc2ccccc2cc1S(=O)(=O)c1ccccc1 | -4 | 28 | -2 | 6 | 6 | -390
O=C(c1cccc([N+](=O)[O-])c1)N1CCCC(C(=O)N2CCN(c3ccccc3)CC2)C1 (centres undefined) | -2 | 7 | -12 | -6 | -2 | 11
CC1C(=O)N(Cc2cn(CCC3OCCO3)nn2)CCS(=O)(=O)N1Cc1ccc(-c2ccc(Cl)c(Cl)c2)cc1 (centres undefined) | . | . | . | . | . | -17
CN1C(=O)[C@H]2[C@@H](c3ccc(C(F)(F)F)cc3)N[C@]3(CCCN(Cc4cccn4C)C3=O)[C@H]2C1=O | . | . | . | . | . | 9
CC(C)OC(=O)C(C)Nc1ccc(F)c(Cl)c1 (centres undefined) | -6 | 8 | -2 | -15 | -1 | 25
O=C1NN(c2ccccc2)C(=O)/C1=C\c1cccc(OC(=O)c2cccs2)c1 | 29 | -19 | 12 | 28 | 5 | 44*
CN1CCN(C2=C(Cl)C(=O)C(c3cnc(N4CCCCC4)s3)=C(Cl)C2=O)CC1 | 21 | -18 | 40 | 84* | 19 | -33
CSC1=NC=C(C#N)C2=NC(c3c(Cl)cccc3Cl)NN12 (centres undefined) | . | . | . | . | . | 52*
O[C@H]1CN(CC2CCCCC2)[C@@H](c2ccccc2)C[C@@H]1n1cc(C2CC2)nn1 | . | . | . | . | . | 0
C/C(=N\NC(=O)c1cc2ccccc2cc1O)c1ccccn1 | 89* | 13 | 95* | 17 | 72* | -4
Cc1ccc(NC2C(=O)NC(=O)NC2=O)cc1 | . | . | . | . | . | 72*
Oc1[nH]c2ccccc2c1C=Nc1ccccc1 | 46 | -22 | 67* | -11 | 62* | 38
COC1=C(Br)C(=O)c2ncccc2C1=O | . | . | . | . | . | 105*
CN1CCC/C1=C/C=C1\SC(=S)NC1=O | . | . | . | . | . | 82*
COc1ccc(OC)c(S(=O)(=O)Nc2ccc(O)c3ccccc23)c1 | -1 | -20 | 2 | 13 | 4 | 18
